# Experiments:
# Assay type in all cases: functional
# [1] = system: Escherichia coli; test: Antimicrobial activity against extended-spectrum beta-lactamase producing Escherichia coli 64771 after overnight incubation by broth microdilution method
# Outline: (§1)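 Modified broth microdilution. Peptides are serially diluted in 0.01% acetic acid with 0.2% BSA at 10-fold the final concentration, then added to MH medium in polypropylene plates. Bacteria from an overnight culture are added to a final (2-7) × 10^5 CFU/mL. Plates are incubated overnight at 37 °C. MIC is the lowest concentration with no visible growth.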
# [2] = system: Staphylococcus aureus; test: Antimicrobial activity against Staphylococcus aureus ATCC 25923 after overnight incubation by broth microdilution method
# Outline: (§2)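 Modified broth microdilution in polypropylene 96-well plates with Mueller-Hinton (MH) medium. Bulk-synthesized peptides were serially diluted at 10-fold final strength in 0.01% acetic acid with 0.2% BSA, then added 1:10 to MH. Inoculum came from an overnight culture at a final (2-7) × 10^5 CFU/mL. Plates were incubated overnight at 37 °C. MIC was the lowest concentration with no visible growth.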
# [3] = system: Pseudomonas aeruginosa; test: Antimicrobial activity against Pseudomonas aeruginosa LES400 after overnight incubation by broth microdilution method; outline: as §2
# [4] = system: Pseudomonas aeruginosa; test: Antimicrobial activity against Pseudomonas aeruginosa H1027 after overnight incubation by broth microdilution method; outline: as §1
# [5] = system: Enterococcus faecalis; test: Antimicrobial activity against Enterococcus faecalis ATCC 29212 after overnight incubation by broth microdilution method; outline: as §1
# [6] = system: Escherichia coli; test: Antimicrobial activity against extended-spectrum beta-lactamase producing Escherichia coli 63103 after overnight incubation by broth microdilution method; outline: as §1
# [7] = system: Stenotrophomonas maltophilia; test: Antimicrobial activity against Pseudomonas maltophilia ATCC 13637 after overnight incubation by broth microdilution method; outline: as §1
# [8] = system: Pseudomonas aeruginosa; test: Antimicrobial activity against Pseudomonas aeruginosa H1030 after overnight incubation by broth microdilution method; outline: as §2
# [9] = system: Pseudomonas aeruginosa; test: Antimicrobial activity against Pseudomonas aeruginosa H103 after overnight incubation by broth microdilution method; outline: as §1
# [10] = system: Enterobacter cloacae; test: Antimicrobial activity against class C chromosomal beta lactamase expressing Enterobacter cloacae 218R after overnight incubation by broth microdilution method; outline: as §1
# [11] = system: Staphylococcus aureus; test: Antimicrobial activity against methicillin-resistant Staphylococcus aureus C623 after overnight incubation by broth microdilution method; outline: as §2
# [12] = system: Klebsiella pneumoniae; test: Antimicrobial activity against extended-spectrum beta-lactamase-resistant Klebsiella pneumoniae 63575 after overnight incubation by broth microdilution method; outline: as §2
# [13] = system: Enterococcus faecium; test: Antimicrobial activity against vancomycin-resistant Enterococcus faecium mic80(VanA) isolate after overnight incubation by broth microdilution method; outline: as §2
# [14] = system: Enterococcus faecium; test: Antimicrobial activity against vancomycin-resistant Enterococcus faecium t62764(VanB) isolate after overnight incubation by broth microdilution method; outline: as §2
# [15] = system: Enterococcus faecalis; test: Antimicrobial activity against vancomycin-resistant Enterococcus faecalis f43559 (VanB) isolate after overnight incubation by broth microdilution method; outline: as §2
# [16] = system: Enterococcus faecalis; test: Antimicrobial activity against vancomycin-resistant Enterococcus faecalis w6190(VanA) isolate after overnight incubation by broth microdilution method; outline: as §2
# [17] = system: Pseudomonas aeruginosa; test: Antimicrobial activity against Pseudomonas aeruginosa H1001 expressing luciferase gene assessed as ratio antimicrobial IC50 for drug to Bac2A peptide by luminescence assay
# Outline: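 Peptides are made by SPOT synthesis on cellulose, cleaved, and the spots placed in plate wells. Overnight P. aeruginosa H1001 (fliC::luxCDABE) is diluted 1:500 in 100 mM Tris-HCl pH 7.3 with 20 mM glucose and added to the wells. After 30 min, serial dilutions (8 rows) are made. Luminescence is read at 4 h. IC50 is taken from a sigmoid fit and expressed relative to Bac2A run in the same series.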
# [18] = system: Klebsiella pneumoniae; test: Antimicrobial activity against extended-spectrum beta-lactamase-resistant Klebsiella pneumoniae 61962 after overnight incubation by broth microdilution method; outline: as §2
# [19] = system: Pseudomonas aeruginosa; test: Antimicrobial activity against multidrug-resistant Pseudomonas aeruginosa Brazil 9 isolate after overnight incubation by broth microdilution method; outline: as §2
# [20] = system: Pseudomonas aeruginosa; test: Antimicrobial activity against multidrug-resistant Pseudomonas aeruginosa Brazil 213 isolate after overnight incubation by broth microdilution method; outline: as §2
# [21] = system: Pseudomonas aeruginosa; test: Antimicrobial activity against multidrug-resistant Pseudomonas aeruginosa Brazil 198 isolate after overnight incubation by broth microdilution method; outline: as §2
molecule,measurement,setting,value
H-AWRFKNIRK-OH,MIC,[1],223 µM
same,MIC,[2],223 µM
same,MIC,[3],> 223 µM
same,MIC,[4],111 µM
same,MIC,[5],> 223 µM
same,MIC,[6],> 223 µM
same,MIC,[7],> 223 µM
same,MIC,[8],> 223 µM
same,MIC,[9],> 223 µM
same,MIC,[10],> 223 µM
same,MIC,[11],> 223 µM
same,MIC,[12],> 223 µM
same,MIC,[13],> 223 µM
same,MIC,[14],223 µM
same,MIC,[15],> 223 µM
same,MIC,[16],> 223 µM
same,Ratio IC50,[17],9.2
same,MIC,[18],> 223 µM
H-RRFKFIRWW-OH,MIC,[1],12 µM
same,MIC,[2],6.1 µM
same,MIC,[3],12 µM
same,MIC,[19],24 µM
same,MIC,[4],3.1 µM
same,MIC,[5],12 µM
same,MIC,[6],12 µM
same,MIC,[20],49 µM
same,MIC,[7],0.8 µM
same,MIC,[8],49 µM
same,MIC,[9],6.1 µM
same,MIC,[10],12 µM
same,MIC,[11],6.1 µM
same,MIC,[12],49 µM
same,MIC,[13],6.1 µM
same,MIC,[14],6.1 µM
same,MIC,[15],49 µM
same,MIC,[16],98 µM
same,Ratio IC50,[17],0.24
same,MIC,[21],49 µM
same,MIC,[18],98 µM
H-FRRWWKWFK-OH,MIC,[1],6.1 µM
same,MIC,[2],1.5 µM
same,MIC,[3],5.9 µM
same,MIC,[19],12 µM
same,MIC,[4],1.5 µM
same,MIC,[5],24 µM
same,MIC,[6],12 µM
same,MIC,[20],5.9 µM
same,MIC,[7],0.8 µM
same,MIC,[8],24 µM
same,MIC,[9],1.5 µM
same,MIC,[10],24 µM
same,MIC,[11],3 µM
same,MIC,[12],24 µM
same,MIC,[13],6.1 µM
same,MIC,[14],6.1 µM
same,MIC,[15],97 µM
same,MIC,[16],195 µM
same,Ratio IC50,[17],0.12
same,MIC,[21],3 µM
same,MIC,[18],97 µM
H-LRWWWIKRI-OH,MIC,[1],13 µM
same,MIC,[2],6.3 µM
same,MIC,[3],25 µM
same,MIC,[19],50 µM
same,MIC,[4],6.3 µM
same,MIC,[5],13 µM
same,MIC,[6],25 µM
same,MIC,[20],50 µM
same,MIC,[7],3.2 µM
same,MIC,[8],25 µM
same,MIC,[9],13 µM
same,MIC,[10],50 µM
same,MIC,[11],6.3 µM
same,MIC,[12],50 µM
same,MIC,[13],6.3 µM
same,MIC,[14],1.5 µM
same,MIC,[15],25 µM
same,MIC,[16],50 µM
same,Ratio IC50,[17],0.33
same,MIC,[21],25 µM
same,MIC,[18],201 µM
H-KIWWWWRKR-OH,MIC,[1],5.9 µM
same,MIC,[2],5.9 µM
same,MIC,[3],47 µM
same,MIC,[19],47 µM
same,MIC,[4],5.9 µM
same,MIC,[5],24 µM
same,MIC,[6],12 µM
same,MIC,[20],47 µM
same,MIC,[7],3 µM
same,MIC,[8],12 µM
same,MIC,[9],5.9 µM
same,MIC,[10],94 µM
same,MIC,[11],5.9 µM
same,MIC,[12],47 µM
same,MIC,[13],5.9 µM
same,MIC,[14],1.5 µM
same,MIC,[15],94 µM
same,MIC,[16],94 µM
same,Ratio IC50,[17],0.13
same,MIC,[21],24 µM
same,MIC,[18],189 µM
H-KRIMKLKMR-OH,MIC,[1],> 226 µM
same,MIC,[2],> 226 µM
same,MIC,[3],> 226 µM
same,MIC,[4],> 226 µM
same,MIC,[5],> 226 µM
same,MIC,[6],> 226 µM
same,MIC,[7],> 226 µM
same,MIC,[8],> 226 µM
same,MIC,[9],> 226 µM
same,MIC,[10],> 226 µM
same,MIC,[11],> 226 µM
same,MIC,[12],> 226 µM
same,MIC,[13],> 226 µM
same,MIC,[14],> 226 µM
same,MIC,[15],> 226 µM
same,MIC,[16],> 226 µM
same,Ratio IC50,[17],6.5
same,MIC,[18],> 226 µM
H-AVWKFVKRV-OH,MIC,[1],120 µM
same,MIC,[2],240 µM
same,MIC,[3],240 µM
same,MIC,[4],120 µM
same,MIC,[5],> 240 µM
same,MIC,[6],240 µM
same,MIC,[7],60 µM
same,MIC,[8],> 240 µM
same,MIC,[9],240 µM
same,MIC,[10],> 240 µM
same,MIC,[11],240 µM
same,MIC,[12],> 240 µM
same,MIC,[13],120 µM
same,MIC,[14],120 µM
same,MIC,[15],> 240 µM
same,MIC,[16],> 240 µM
same,Ratio IC50,[17],8.18
same,MIC,[21],240 µM
same,MIC,[18],> 240 µM
H-AIRRWRIRK-OH,MIC,[1],108 µM
same,MIC,[2],54 µM
same,MIC,[3],> 217 µM
same,MIC,[4],217 µM
same,MIC,[5],> 217 µM
same,MIC,[6],108 µM
same,MIC,[7],108 µM
same,MIC,[8],> 217 µM
same,MIC,[9],> 217 µM
same,MIC,[10],108 µM
same,MIC,[11],54 µM
same,MIC,[12],> 217 µM
same,MIC,[13],108 µM
same,MIC,[14],14 µM
same,MIC,[15],> 217 µM
same,MIC,[16],> 217 µM
same,Ratio IC50,[17],4.62
same,MIC,[18],> 217 µM
N=C(N)NCCC[C@H](NC(=O)[C@H](CCCCN)NC(=O)[C@H](CCCNC(=N)N)NC(=O)[C@@H](N)CCCNC(=N)N)C(=O)N[C@@H](Cc1c[nH]c2ccccc12)C(=O)N[C@@H](Cc1c[nH]c2ccccc12)C(=O)N[C@@H](Cc1c[nH]c2ccccc12)C(=O)N[C@@H](Cc1c[nH]c2ccccc12)C(=O)N[C@@H](Cc1c[nH]c2ccccc12)C(=O)O,Ratio IC50,[17],0.43
H-WRFKVLRQR-OH,Ratio IC50,[17],7.08
H-RKWRWRWLK-OH,Ratio IC50,[17],0.31
H-IRGRIIFWV-OH,Ratio IC50,[17],0.44
H-RSGKKRWRR-OH,Ratio IC50,[17],6.5
H-WGGHKRRGW-OH,Ratio IC50,[17],6.19
H-RWRWKRWWW-OH,Ratio IC50,[17],0.25
H-VSGNWRGSR-OH,Ratio IC50,[17],8.54
H-SFNWKRSGK-OH,Ratio IC50,[17],25
H-RGRTSNWKM-OH,Ratio IC50,[17],7.07
H-IRRRKWWWW-OH,Ratio IC50,[17],0.21
H-WRRWWKWWR-OH,Ratio IC50,[17],0.23
H-GKRVWGRGR-OH,Ratio IC50,[17],8.2
H-ATRKGYSKF-OH,Ratio IC50,[17],25
H-RIKVIWWWR-OH,Ratio IC50,[17],0.51
H-RWMVSKIWY-OH,Ratio IC50,[17],25
H-RWRGIVHIR-OH,Ratio IC50,[17],4.93
H-GRTMNGRW-OH,Ratio IC50,[17],6.93
H-GRQISWGRT-OH,Ratio IC50,[17],8.04
H-SSGVRWSWR-OH,Ratio IC50,[17],8.16
H-RGKYIRWRK-OH,Ratio IC50,[17],3.83

# From ChEMBL document CHEMBL1153389, “Identification of novel antibacterial peptides by chemoinformatics and machine learning” (2009)
